Assay results from ChEMBL document CHEMBL1124493, “Synthesis and tumor uptake of 5-82Br- and 5-131I-labeled 5-halo-1-(2-fluoro-2-deoxy-beta-D-ribofuranosyl)uracils” (J Med Chem, 1989).

How the values were obtained:
Mus musculus [1] = assay: Biodistribution of intravenously injected [131I]-labeled compound in bone of BDF1 female mice bearing subcutaneous Lewis lung carcinoma after 2 hours; assay type: ADME, organism-based, Bone element; conditions: in vivo, iv
Summary of the method: (§1)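 Female BDF1 mice bearing subcutaneous Lewis lung carcinoma received a single intravenous dose of 0.5-1.8 μg of the 131I-labeled nucleoside (55-110 kBq). They were sacrificed at set times, and tissues were weighed wet and γ-counted. Activity is expressed as percent of injected dose per gram of wet tissue, given as mean ± standard deviation for six animals.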

Mus musculus [2] = assay: Biodistribution of intravenously injected [131I]-labeled compound in tumor of BDF1 female mice bearing subcutaneous Lewis lung carcinoma after 24 hours; assay type: ADME, organism-based; conditions: in vivo, iv
Summary of the method: (§2)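 Female BDF1 mice with subcutaneous Lewis lung carcinoma given i.v. 0.5-1.8 μg of 131I-labeled nucleoside (55-110 kBq). Killed at set times. Tissues weighed wet and γ-counted. Radioactivity expressed as percent injected dose per gram wet tissue, mean ± SD of six animals.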

Mus musculus [3] = species on record: Mus musculus; assay: Urinary [131I]5-iodouracil observed in BDF1 female mice bearing lewis lung tumor after 0-0.5 hr of injected [131I]-compound; assay type: functional, tissue-based; conditions: Urine
Mus musculus [4] = assay: Biodistribution of intravenously injected [131I]-labeled compound in gut of BDF1 female mice bearing subcutaneous Lewis lung carcinoma after 2 hours; assay type: ADME, organism-based; conditions: in vivo, iv; summary of the method: as §1
Mus musculus [5] = assay: Biodistribution of intravenously injected [131I]-labeled compound in spleen of BDF1 female mice bearing subcutaneous Lewis lung carcinoma after 0.25 hours; assay type: ADME, organism-based; conditions: in vivo, iv; summary of the method: as §2
Mus musculus [6] = assay: Biodistribution of intravenously injected [131I]-labeled compound in gut of BDF1 female mice bearing subcutaneous Lewis lung carcinoma after 24 hours; assay type: ADME, organism-based; conditions: in vivo, iv; summary of the method: as §1
Mus musculus [7] = species on record: Mus musculus; assay: Other urinary compounds observed in BDF1 female mice bearing lewis lung tumor after 6-7 hr of injected [131I]-compound; assay type: functional, tissue-based; conditions: Urine
Mus musculus [8] = assay: Biodistribution of intravenously injected [131I]-labeled compound in muscle of BDF1 female mice bearing subcutaneous Lewis lung carcinoma after 0.5 hours; assay type: ADME, organism-based, Muscle tissue; conditions: in vivo, iv; summary of the method: as §1
Mus musculus [9] = assay: Biodistribution of intravenously injected [131I]-labeled compound in bone of BDF1 female mice bearing subcutaneous Lewis lung carcinoma after 0.5 hours; assay type: ADME, organism-based, Bone element; conditions: in vivo, iv; summary of the method: as §1
Mus musculus [10] = assay: Biodistribution of intravenously injected [131I]-labeled compound in lung of BDF1 female mice bearing subcutaneous Lewis lung carcinoma after 2 hours; assay type: ADME, organism-based; conditions: in vivo, iv; summary of the method: as §1
Mus musculus [11] = assay: Biodistribution of intravenously injected [131I]-labeled compound in heart of BDF1 female mice bearing subcutaneous Lewis lung carcinoma after 24 hours; assay type: ADME, organism-based; conditions: in vivo, iv; summary of the method: as §1
Mus musculus [12] = assay: Biodistribution of intravenously injected [131I]-labeled compound in muscle of BDF1 female mice bearing subcutaneous Lewis lung carcinoma after 4 hours; assay type: ADME, organism-based, Muscle tissue; conditions: in vivo, iv; summary of the method: as §2
Mus musculus [13] = assay: Biodistribution of intravenously injected [131I]-labeled compound in muscle of BDF1 female mice bearing subcutaneous Lewis lung carcinoma after 0.25 hours; assay type: ADME, organism-based, Muscle tissue; conditions: in vivo, iv; summary of the method: as §1
Mus musculus [14] = assay: Biodistribution of intravenously injected [131I]-labeled compound in spleen of BDF1 female mice bearing subcutaneous Lewis lung carcinoma after 0.50 hours; assay type: ADME, organism-based; conditions: in vivo, iv, 0.5 h; summary of the method: as §2
Mus musculus [15] = assay: Biodistribution of intravenously injected [131I]-labeled compound in muscle of BDF1 female mice bearing subcutaneous Lewis lung carcinoma after 2 hours; assay type: ADME, organism-based, Muscle tissue; conditions: in vivo, iv; summary of the method: as §2
Mus musculus [16] = species on record: Mus musculus; assay: Inhibition constant for influx competition with [6-3H]thymidine in mouse erythrocytes; assay type: functional
Summary of the method: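 Freshly harvested mouse erythrocytes were exposed to various concentrations of test nucleoside and [6-3H]thymidine, and zero-trans thymidine influx was measured. Extracellular [6-3H]thymidine was measured over time by liquid scintillation counting of aliquots. The Ki for competition at the nucleoside transporter was derived by previously described methods.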

Mus musculus [17] = species on record: Mus musculus; assay: Other urinary compounds observed in BDF1 female mice bearing lewis lung tumor after 2-3 hr of injected [131I]-compound; assay type: functional, tissue-based; conditions: Urine
Mus musculus [18] = assay: Biodistribution of intravenously injected [131I]-labeled compound in gut of BDF1 female mice bearing subcutaneous Lewis lung carcinoma after 0.50 hours; assay type: ADME, organism-based; conditions: in vivo, iv, 0.5 h; summary of the method: as §1
Mus musculus [19] = species on record: Mus musculus; assay: Urinary [131I]- compound observed in BDF1 female mice bearing lewis lung tumor after 2-3 hr of injected [131I]-compound; assay type: functional, tissue-based; conditions: Urine
Mus musculus [20] = assay: Biodistribution of intravenously injected [131I]-labeled compound in blood of BDF1 female mice bearing subcutaneous Lewis lung carcinoma after 1 hours; assay type: ADME, organism-based; conditions: in vivo, iv; summary of the method: as §1
Mus musculus [21] = assay: Biodistribution of intravenously injected [82Br]-labeled compound in blood of BDF1 female mice bearing subcutaneous Lewis lung carcinoma after 4 hours; assay type: ADME, organism-based; conditions: in vivo, iv, in the assay text read “[131I]-labeled” for “[82Br]-labeled”
Mus musculus [22] = assay: Biodistribution of intravenously injected [82Br]-labeled compound in kidney of BDF1 female mice bearing subcutaneous Lewis lung carcinoma after 0.25 hours; assay type: ADME, organism-based; conditions: in vivo, iv
Summary of the method: (§3)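 Female BDF1 mice with subcutaneous Lewis lung carcinoma given an iv injection of [82Br]-labelled nucleoside, 47-130 μg carrying 20-60 kBq 82Br. Tissues were excised, weighed wet and γ-counted. Values are percent injected dose per gram of wet tissue, mean ± standard deviation of six animals, with organ-to-tumour ratios derived.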

Mus musculus [23] = assay: Biodistribution of intravenously injected [82Br]-labeled compound in stomach of BDF1 female mice bearing subcutaneous Lewis lung carcinoma after 2 hours; assay type: ADME, organism-based; conditions: in vivo, iv
Mus musculus [24] = assay: Biodistribution of intravenously injected [82Br]-labeled compound in tumor of BDF1 female mice bearing subcutaneous Lewis lung carcinoma after 0.50 hours; assay type: ADME, organism-based; conditions: in vivo, iv, 0.5 h
Mus musculus [25] = assay: Biodistribution of intravenously injected [82Br]-labeled compound in skin of BDF1 female mice bearing subcutaneous Lewis lung carcinoma after 24 hours; assay type: ADME, organism-based, Zone of skin; conditions: in vivo, iv; summary of the method: as §3
Mus musculus [26] = assay: Biodistribution of intravenously injected [82Br]-labeled compound in lung of BDF1 female mice bearing subcutaneous Lewis lung carcinoma after 2 hours; assay type: ADME, organism-based; conditions: in vivo, iv; summary of the method: as §3
Mus musculus [27] = assay: Biodistribution of intravenously injected [82Br]-labeled compound in skin of BDF1 female mice bearing subcutaneous Lewis lung carcinoma after 1 hours; assay type: ADME, organism-based, Zone of skin; conditions: in vivo, iv; summary of the method: as §3
Mus musculus [28] = assay: Biodistribution of intravenously injected [82Br]-labeled compound in bone of BDF1 female mice bearing subcutaneous Lewis lung carcinoma after 4 hours; assay type: ADME, organism-based, Bone element; conditions: in vivo, iv
Summary of the method: (§4)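 82Br-labeled nucleoside given intravenously to female BDF1 mice bearing subcutaneous Lewis lung carcinoma, at 47-130 μg carrying 20-60 kBq. Mice sacrificed at each time point. Wet-weighed tissues γ-counted. Values are percent injected dose per gram wet tissue, mean ± SD, n = 6.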

Mus musculus [29] = assay: Biodistribution of intravenously injected [82Br]-labeled compound in spleen of BDF1 female mice bearing subcutaneous Lewis lung carcinoma after 1 hours; assay type: ADME, organism-based; conditions: in vivo, iv; summary of the method: as §3
Mus musculus [30] = assay: Biodistribution of intravenously injected [82Br]-labeled compound in skin of BDF1 female mice bearing subcutaneous Lewis lung carcinoma after 0.50 hours; assay type: ADME, organism-based, Zone of skin; conditions: in vivo, iv, 0.5 h; summary of the method: as §3
Mus musculus [31] = assay: Biodistribution of intravenously injected [82Br]-labeled compound in lung of BDF1 female mice bearing subcutaneous Lewis lung carcinoma after 0.5 hours; assay type: ADME, organism-based; conditions: in vivo, iv; summary of the method: as §3
Mus musculus [32] = assay: Biodistribution of intravenously injected [82Br]-labeled compound in bone of BDF1 female mice bearing subcutaneous Lewis lung carcinoma after 8 hours; assay type: ADME, organism-based, Bone element; conditions: in vivo, iv; summary of the method: as §4
Mus musculus [33] = assay: Biodistribution of intravenously injected [82Br]-labeled compound in spleen of BDF1 female mice bearing subcutaneous Lewis lung carcinoma after 4 hours; assay type: ADME, organism-based; conditions: in vivo, iv
Mus musculus [34] = assay: Biodistribution of intravenously injected [82Br]-labeled compound in spleen of BDF1 female mice bearing subcutaneous Lewis lung carcinoma after 2 hours; assay type: ADME, organism-based; conditions: in vivo, iv
Mus musculus [35] = assay: Biodistribution of intravenously injected [82Br]-labeled compound in blood of BDF1 female mice bearing subcutaneous Lewis lung carcinoma after 8 hours; assay type: ADME, organism-based; conditions: in vivo, iv; summary of the method: as §4
Mus musculus [36] = assay: Biodistribution of intravenously injected [82Br]-labeled compound in blood of BDF1 female mice bearing subcutaneous Lewis lung carcinoma after 0.25 hours; assay type: ADME, organism-based; conditions: in vivo, iv; summary of the method: as §4
Mus musculus [37] = assay: Biodistribution of intravenously injected [82Br]-labeled compound in stomach of BDF1 female mice bearing subcutaneous Lewis lung carcinoma after 8 hours; assay type: ADME, organism-based; conditions: in vivo, iv

Question: What does the source list for `O=c1[nH]c(=O)n([C@@H]2O[C@H](CO)[C@@H](O)[C@H]2F)cc1I`?
Answer: Injected dose/g (Mus musculus [1]): 1.2%; Injected dose/g (Mus musculus [2]): 0.08%; Radioactive constituents (Mus musculus [3]): 1.8%; Injected dose/g (Mus musculus [4]): 1.9%; Injected dose/g (Mus musculus [5]): 3.2%; Injected dose/g (Mus musculus [6]): 0.07%; Radioactive constituents (Mus musculus [7]): 0%; Injected dose/g (Mus musculus [8]): 2%; Injected dose/g (Mus musculus [9]): 1.8%; Injected dose/g (Mus musculus [10]): 5.1%; Injected dose/g (Mus musculus [11]): 0.1%; Injected dose/g (Mus musculus [12]): 1.3%; Injected dose/g (Mus musculus [13]): 2.5%; Injected dose/g (Mus musculus [14]): 2.9%; Injected dose/g (Mus musculus [15]): 1.3%; Ki (Mus musculus [16]): 410 µM; Radioactive constituents (Mus musculus [17]): 3.5%; Injected dose/g (Mus musculus [18]): 2.8%; Radioactive constituents (Mus musculus [19]): 82.8%; Injected dose/g (Mus musculus [20]): 13.3%; Injected dose/g (Mus musculus [21]): 8.5%

Question: Which results are given for `O=c1[nH]c(=O)n([C@H]2O[C@@H](CO)[C@H](O)[C@H]2F)cc1Br`?
Answer: Injected dose/g (Mus musculus [22]): 7.69%; Injected dose/g (Mus musculus [23]): 0.52%; Injected dose/g (Mus musculus [24]): 0.95%; Injected dose/g (Mus musculus [25]): 0.22%; Injected dose/g (Mus musculus [26]): 0.54%; Injected dose/g (Mus musculus [27]): 0.45%; Injected dose/g (Mus musculus [28]): 0.17%; Injected dose/g (Mus musculus [29]): 0.38%; Injected dose/g (Mus musculus [30]): 0.72%; Injected dose/g (Mus musculus [31]): 0.91%; Injected dose/g (Mus musculus [32]): 0.23%; Injected dose/g (Mus musculus [33]): 0.28%; Injected dose/g (Mus musculus [34]): 0.35%; Ki (Mus musculus [16]): 390 µM; Injected dose/g (Mus musculus [35]): 0.72%; Injected dose/g (Mus musculus [36]): 2.68%; Injected dose/g (Mus musculus [37]): 0.53%
